Test results as given in ChEMBL document CHEMBL3085664, “Structure-activity relationship of imidazopyridinium analogues as antagonists of neuropeptide s receptor” (J Med Chem, 2013).
pIC50: −log10 of the molar value. Calls of active or inactive are those of the source. The rule behind the calls is not given here.

Legend:
[1] = biological target: T1, Mu-type opioid receptor (Homo sapiens, UniProt P35372); test: Displacement of radiolabeled DAMGO from human recombinant mu opioid receptor expressed in OPRM1 cells; format: cell-based
T1 sequence (P35372 whole entry): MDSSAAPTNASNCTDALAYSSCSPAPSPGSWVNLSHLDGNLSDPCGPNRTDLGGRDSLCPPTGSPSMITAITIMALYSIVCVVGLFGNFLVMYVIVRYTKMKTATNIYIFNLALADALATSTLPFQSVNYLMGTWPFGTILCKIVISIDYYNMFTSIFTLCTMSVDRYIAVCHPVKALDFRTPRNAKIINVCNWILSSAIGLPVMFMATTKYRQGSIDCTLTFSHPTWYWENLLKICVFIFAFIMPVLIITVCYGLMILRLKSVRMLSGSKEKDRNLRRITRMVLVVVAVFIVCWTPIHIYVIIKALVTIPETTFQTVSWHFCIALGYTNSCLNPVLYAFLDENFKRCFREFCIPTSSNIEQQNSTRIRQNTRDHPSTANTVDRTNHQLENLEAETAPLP

[2] = biological target: T1, Mu-type opioid receptor; test: Displacement of radiolabeled DAMGO from human recombinant mu opioid receptor expressed in […] at 10 uM; format: cell-based
[3] = test system: Rattus norvegicus; test: Inhibition of alcohol-induced ERK-phosphorylation in rat in central amygdala at 1 mg/kg, ip; format: functional, organism-based; set-up: dose 1 mg/kg
[4] = test system: Rattus norvegicus; test: Toxicity in Wistar rat administered daily; format: organism-based; conditions: in vivo
[5] = test system: Rattus norvegicus; test: Anorectic activity in Wistar rat assessed as […] of NPS-induced reduction of food intake at 20 ug, icv after 15 to 60 mins; format: functional, organism-based
[6] = Cmax in mouse brain at 10 mg/kg, ip; format: ADME, organism-based; set-up: dose 10 mg/kg, route intraperitoneal
Procedure, shortened: (§1)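 Mouse pharmacokinetics after a single 10 mpk intraperitoneal dose. Plasma and brain were sampled at 0, 0.083, 0.25, 0.5, 1, 2, 4, 8, 12 and 24 h. Concentrations are reported as the mean of N=3 at each time point, in ng/mL or nM for plasma and ng/g or nmol/g for brain.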

[7] = test system: Brain; test: AUClast in mouse brain at 10 mg/kg, ip; format: ADME, organism-based; set-up: time 0 - last, dose 10 mg/kg, route intraperitoneal; conditions: in vivo; procedure, shortened: as §1
[8] = Ratio of AUC in brain to AUC in plasma in mouse at 10 mg/kg, ip; format: ADME, organism-based; set-up: dose 10 mg/kg, route intraperitoneal; conditions: brain and plasma, read-out: Ratio AUC; procedure, shortened: as §1
[9] = test system: Brain; test: Tmax in mouse brain at 10 mg/kg, ip; format: ADME, organism-based; set-up: dose 10 mg/kg, route intraperitoneal; conditions: in vivo; procedure, shortened: as §1
[10] = test system: Plasma; test: Half life in mouse plasma at 10 mg/kg, ip; format: ADME, organism-based; set-up: dose 10 mg/kg, route intraperitoneal; conditions: in vivo; procedure, shortened: as §1
[11] = test system: Plasma; test: AUClast in mouse plasma at 10 mg/kg, ip; format: ADME, organism-based; set-up: dose 10 mg/kg, route intraperitoneal, time 0 - last; conditions: in vivo; procedure, shortened: as §1
[12] = test system: Plasma; test: AUC (infinity) in mouse plasma at 10 mg/kg, ip; format: ADME, organism-based; set-up: time infinity, dose 10 mg/kg, route intraperitoneal; conditions: in vivo; procedure, shortened: as §1
[13] = test system: Plasma; test: Tmax in mouse plasma at 10 mg/kg, ip; format: ADME, organism-based; set-up: dose 10 mg/kg, route intraperitoneal; conditions: in vivo; procedure, shortened: as §1
[14] = test system: Plasma; test: Cmax in mouse plasma at 10 mg/kg, ip; format: ADME, organism-based; set-up: dose 10 mg/kg, route intraperitoneal; conditions: in vivo; procedure, shortened: as §1
[15] = test system: Brain; test: Drug level in mouse brain at 10 mg/kg, ip after 8 hrs; format: ADME, organism-based; set-up: dose 10 mg/kg, route intraperitoneal; conditions: in vivo; procedure, shortened: as §1
[16] = test system: Brain; test: Drug level in mouse brain at 10 mg/kg, ip after 12 hrs; format: ADME, organism-based; set-up: dose 10 mg/kg, route intraperitoneal; conditions: in vivo; procedure, shortened: as §1
[17] = test system: Brain; test: Drug level in mouse brain at 10 mg/kg, ip after 24 hrs; format: ADME, organism-based; set-up: dose 10 mg/kg, route intraperitoneal; conditions: in vivo; procedure, shortened: as §1
[18] = test system: Brain; test: Drug level in mouse brain at 10 mg/kg, ip after 2 hrs; format: ADME, organism-based; set-up: dose 10 mg/kg, route intraperitoneal; conditions: in vivo; procedure, shortened: as §1
[19] = test system: Brain; test: Drug level in mouse brain at 10 mg/kg, ip after 4 hrs; format: ADME, organism-based; set-up: dose 10 mg/kg, route intraperitoneal; conditions: in vivo; procedure, shortened: as §1
[20] = test system: Brain; test: Drug level in mouse brain at 10 mg/kg, ip after 0.5 hrs; format: ADME, organism-based; set-up: dose 10 mg/kg, route intraperitoneal; conditions: in vivo; procedure, shortened: as §1
[21] = test system: Brain; test: Drug level in mouse brain at 10 mg/kg, ip after 1 hrs; format: ADME, organism-based; set-up: dose 10 mg/kg, route intraperitoneal; conditions: in vivo; procedure, shortened: as §1
[22] = Plasma concentration in mouse at 10 mg/kg, ip after 24 hrs; format: ADME, organism-based; set-up: dose 10 mg/kg, route intraperitoneal; procedure, shortened: as §1
[23] = test system: Brain; test: Drug level in mouse brain at 10 mg/kg, ip after 0.083 hrs; format: ADME, organism-based; set-up: dose 10 mg/kg, route intraperitoneal; conditions: in vivo; procedure, shortened: as §1
[24] = test system: Brain; test: Drug level in mouse brain at 10 mg/kg, ip after 0.25 hrs; format: ADME, organism-based; set-up: dose 10 mg/kg, route intraperitoneal; conditions: in vivo; procedure, shortened: as §1
[25] = Plasma concentration in mouse at 10 mg/kg, ip after 8 hrs; format: ADME, organism-based; set-up: dose 10 mg/kg, route intraperitoneal; procedure, shortened: as §1
[26] = Plasma concentration in mouse at 10 mg/kg, ip after 12 hrs; format: ADME, organism-based; set-up: dose 10 mg/kg, route intraperitoneal; procedure, shortened: as §1
[27] = Plasma concentration in mouse at 10 mg/kg, ip after 2 hrs; format: ADME, organism-based; set-up: dose 10 mg/kg, route intraperitoneal; procedure, shortened: as §1
[28] = Plasma concentration in mouse at 10 mg/kg, ip after 4 hrs; format: ADME, organism-based; set-up: dose 10 mg/kg, route intraperitoneal; procedure, shortened: as §1
[29] = Plasma concentration in mouse at 10 mg/kg, ip after 0.5 hrs; format: ADME, organism-based; set-up: dose 10 mg/kg, route intraperitoneal; procedure, shortened: as §1
[30] = Plasma concentration in mouse at 10 mg/kg, ip after 1 hrs; format: ADME, organism-based; set-up: dose 10 mg/kg, route intraperitoneal; procedure, shortened: as §1
[31] = Plasma concentration in mouse at 10 mg/kg, ip after 0.083 hrs; format: ADME, organism-based; set-up: dose 10 mg/kg, route intraperitoneal; procedure, shortened: as §1
[32] = Plasma concentration in mouse at 10 mg/kg, ip after 0.25 hrs; format: ADME, organism-based; set-up: dose 10 mg/kg, route intraperitoneal; procedure, shortened: as §1
[33] = Metabolic stability in mouse liver microsomes assessed as compound remaining after 60 mins in absence NADPH; format: ADME, Microsome; conditions: read-out: Stability
Procedure, shortened: (§2)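 Compound was incubated with mouse liver microsomes, and percent parent remaining was determined at 15, 30 and 60 min. Values are means from a single experiment run in duplicate.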

[34] = Metabolic stability in mouse liver microsomes assessed as compound remaining after 30 mins in absence NADPH; format: ADME, Microsome; conditions: read-out: Stability; procedure, shortened: as §2
[35] = Metabolic stability in mouse liver microsomes assessed as compound remaining after 15 mins in absence NADPH; format: ADME, Microsome; conditions: read-out: Stability; procedure, shortened: as §2
[36] = Metabolic stability in mouse liver microsomes assessed as compound remaining after 60 mins in presence NADPH; format: ADME, Microsome; conditions: read-out: Stability; procedure, shortened: as §2
[37] = Metabolic stability in mouse liver microsomes assessed as compound remaining after 30 mins in presence NADPH; format: ADME, Microsome; conditions: read-out: Stability; procedure, shortened: as §2
[38] = Metabolic stability in mouse liver microsomes assessed as compound remaining after 15 mins in presence NADPH; format: ADME, Microsome; conditions: read-out: Stability; procedure, shortened: as §2
[39] = biological target: T2, Neuropeptide S receptor (Homo sapiens, UniProt Q6W5P4); test: Displacement of [125I]Tyr10-NPS from human neuropeptide S receptor expressed in CHO cells after 1.5 hrs by liquid scintillation counting; format: cell-based
T2 sequence (Q6W5P4 whole entry): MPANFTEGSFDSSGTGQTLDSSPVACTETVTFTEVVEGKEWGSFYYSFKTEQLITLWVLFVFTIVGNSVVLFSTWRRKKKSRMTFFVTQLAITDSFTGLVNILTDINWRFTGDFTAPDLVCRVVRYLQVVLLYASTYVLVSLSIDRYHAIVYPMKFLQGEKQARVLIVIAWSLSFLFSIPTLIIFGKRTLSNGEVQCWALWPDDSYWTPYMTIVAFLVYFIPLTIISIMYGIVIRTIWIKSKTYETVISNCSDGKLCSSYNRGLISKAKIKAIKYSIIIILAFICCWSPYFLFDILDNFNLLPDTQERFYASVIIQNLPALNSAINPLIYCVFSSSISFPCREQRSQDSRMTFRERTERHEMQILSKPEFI
Procedure, shortened: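 Whole CHO cells stably expressing human NPSR at 90–95% confluency in 24-well plates. Cells were incubated with 0.15 nM [125I]Y10-NPS plus increasing compound or unlabeled NPS in DMEM/0.1% BSA, 20°C, 1.5 hr. Nonspecific binding was defined with 1 µM unlabeled human NPS. Cells were washed, lysed in 1 N NaOH and counted by liquid scintillation. IC50 from one experiment in duplicate.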

[40] = biological target: T2, Neuropeptide S receptor; test: Antagonist activity at neuropeptide S receptor (unknown origin) expressed in CHO cells assessed as inhibition of NPS-induced ERK activation after 20 mins by HTRF assay; format: cell-based
[41] = biological target: T2, Neuropeptide S receptor; test: Antagonist activity at neuropeptide S receptor (unknown origin) expressed in CHO cells assessed as inhibition of NPS-induced calcium mobilization after 10 mins by fluorescence assay; format: functional, cell-based; conditions: read-out: IC50
Procedure, shortened: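 CHO-NPSR cells, 2000/well in 1536-well plates, incubated overnight, then loaded with no-wash calcium dye for 1 h at 37°C. Compound in DMSO was added for 10 min. Baseline fluorescence was recorded 6 s at 1 Hz, then EC80 NPS in stimulation buffer was added and recording continued 4 min at 1 Hz on a kinetic reader. IC50 is the mean with SD of two independent experiments in duplicate.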

[42] = biological target: T2, Neuropeptide S receptor; test: Antagonist activity at neuropeptide S receptor (unknown origin) expressed in CHO cells assessed as cAMP level after 30 mins by […] assay; format: functional, cell-based; conditions: read-out: IC50
Procedure, shortened: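 CHO cells stably expressing NPSR, 1800 cells/well in 1536-well format, seeded overnight at 37°C in medium without Geneticin. Stimulation buffer (PBS, 0.1% BSA, 0.05% Tween-20, 500µM Ro 20-1724, EC80 NPS) was added for 30 min at 37°C. cAMP was read by HTRF (d2-cAMP/cryptate anti-cAMP in lysis buffer, 30 min). IC50 is the mean with SD of two independent experiments, each run in duplicate.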

Compound: Cc1c(P(=S)(c2ccccc2)c2ccccc2)n2ccccc2[n+]1C/C=C/c1ccccc1.[Br-]
- pIC50 [1]: 6.24
- inhibition [2]: > 90%
- inhibition [3]: Active
- Activity [4]: Non-toxic
- Activity [5]: Active
- Cmax [6]: 43 ng/mL
- AUClast [7]: 746 ng·h/mL
- Kp [8]: 33
- Tmax [9]: 12 h
- t1/2 [10]: 8.8 h
- AUClast [11]: 2240 ng·h/mL
- AUC [12]: 2560 ng·h/mL
- Tmax [13]: 4.98 min
- Cmax [14]: 700 ng/mL
- Drug uptake [15]: 60 nmol/g
- Drug uptake [16]: 93 nmol/g
- Drug uptake [17]: 52 nmol/g
- Drug uptake [18]: 57 nmol/g
- Drug uptake [19]: 53 nmol/g
- Drug uptake [20]: 53 nmol/g
- Drug uptake [21]: 44 nmol/g
- concentration at 24 h [22]: 54 nM
- Drug uptake [23]: 30 nmol/g
- Drug uptake [24]: 52 nmol/g
- concentration at 8 h [25]: 214 nM
- concentration at 12 h [26]: 126 nM
- concentration at 2 h [27]: 386 nM
- concentration at 4 h [28]: 245 nM
- concentration at 0.5 h [29]: 1150 nM
- concentration at 1 h [30]: 556 nM
- concentration at 0.083 h [31]: 1500 nM
- concentration at 0.25 h [32]: 1320 nM
- remaining at 1 h [33]: 102%
- remaining at 0.5 h [34]: 102%
- remaining at 0.25 h [35]: 102%
- remaining at 1 h [36]: 26%
- remaining at 0.5 h [37]: 46%
- remaining at 0.25 h [38]: 72%
- pIC50 [39]: 8.46
- pIC50 [40]: 8.89
- pIC50 [41]: 9.02
- pIC50 [42]: 7.35
